Here are results for 1 compound from ChEMBL document CHEMBL1142233, “Treatment of diabetes and atherosclerosis by inhibiting fatty-acid-binding protein aP2” (2007).

Active and inactive are the calls of the source. The rule behind the calls is not given here.

Experiment [1] has as its system Macrophage. The experiment is described as follows: Decrease in MCP1 production in mouse aP2+/+ macrophage cells after 24 hrs. Format: functional, cell-based. In short, it runs like this: (§1)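 Immortalized mouse macrophage lines (aP2−/−R re-expressing aP2) kept 24 h in RPMI plus 5% LPDS with inhibitor 0–25 μM in DMSO. MCP-1 in supernatant measured by ELISA and expressed relative to inhibitor-free cells of each line. At least triplicate.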

Experiment [2] in a line: Decrease in MCP1 production in mouse aP2-/-R macrophage cells (re-expression of aP2) after 24 hrs. The format is functional, cell-based. The gist of the method:
as §1

Experiment [3] relates to Mus musculus. The experiment is described as follows: Inhibition of aP2 in 5-week old apoE -/- C57BL/6J mouse fed on western diet and 15 mg/kg/day, po drug simultaneously in early intervention study assessed as reduction of atherosclerotic lesion in en face aorta relative to control. Format: functional. Details: scale not given: the % may be the effect or the level left. In short, it runs like this: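 Male Apoe⁻/⁻ C57BL/6J mice were fed a western diet (21% fat, 0.21% cholesterol) from 4–5 weeks of age. They were gavaged for 6 weeks with 15 mg kg⁻¹ d⁻¹ in vehicle (10% 1-methyl-2-pyrrolidone, 5% cremophor EL with ethanol, in water), starting at 5 weeks (early) or 12 weeks (late). Perfusion-fixed, pinned-out aortas were stained with Sudan IV and lesion area was quantified.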

Experiment [4] deals with Mus musculus. The experiment is described as follows: Effect on glucose level in 5-week old apoE -/- C57BL/6J mouse fed on western diet and 15 mg/kg/day, po drug simultaneously in 5-11 week early intervention study. The format is functional. In short, it runs like this: (§2)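 Male Apoe−/− mice on western diet (21% fat, 0.21% cholesterol) from 4–5 weeks of age. Oral gavage for 6 weeks from age 5 or 12 weeks; vehicle 10% 1-methyl-2-pyrrolidone, 5% cremophor EL with ethanol in water. Blood taken after 6 h fast before and after treatment. Glucose by meter; insulin by ELISA; lipids and glycerol colorimetric.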

Experiment [5] has as its system Mus musculus. The experiment is described as follows: Effect on triglyceride level in 5-week old apoE-/- C57BL/6J mouse fed on western diet and 15 mg/kg/day, po drug simultaneously in 5-11 week early intervention study. Format: functional. The gist of the method: as §2
Experiment [6] has as its system Mus musculus. The experiment can be described thus: Increase in insulin-stimulated IRbeta tyrosine 1162/1163 phosphorylation in ob/ob mouse adipose tissue at 40 mg/kg/day, po relative to control. Format: functional, organism-based. The gist of the method:
(§3)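 Male ob/ob mice were dosed by oral gavage at 40 mg kg⁻¹ d⁻¹ or with vehicle. After 6 h food withdrawal and tribromoethanol anaesthesia, insulin (2 IU kg⁻¹) or PBS went into the portal vein. Adipose tissue was taken 3 min later, lysed and immunoblotted for IRβ pTyr1162/1163, AKT pSer473 and total proteins. Signals were quantified by densitometry.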

Experiment [7] has as its system Mus musculus. The experiment can be described thus: Increase in insulin-stimulated AKT serine 473 phosphorylation in ob/ob mouse adipose tissue at 40 mg/kg/day, po relative to control. The format is functional, organism-based. In short, it runs like this: as §3
For experiment [8], the system named is Mus musculus. The experiment can be described thus: Attenuation of fatty infiltration of liver in ob/ob mouse at 40 mg/kg/day, po. The format is functional, organism-based. In short, it runs like this:
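Male ob/ob mice given daily oral gavage for 6 weeks starting at 8 weeks of age. Liver sections stained with haematoxylin and eosin; n = 6 per group.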

For experiment [9], the system named is Mus musculus. The experiment is described as follows: Decrease in Scd1 expression in liver of ob/ob mouse at 40 mg/kg/day, po. Format: functional, organism-based. The gist of the method:
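Liver from male ob/ob mice gavaged daily for 6 weeks from 8 weeks of age, n = 6 per group. mRNA measured by SYBR Green real-time PCR: 95 °C 4 min, then 50 cycles of 95 °C 15 s, 58 °C 30 s, 72 °C 30 s. Normalized to 18s rRNA.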

For experiment [10], the system named is Mus musculus. The experiment can be described thus: Inhibition of JNK1 activity in ob/ob mouse liver at 40 mg/kg/day, po relative to control. The format is functional, organism-based. The gist of the method: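 Liver lysates (500–1,000 μg protein) from ob/ob mice gavaged at 40 mg kg⁻¹ d⁻¹ were immunoprecipitated with JNK1 antibody. The beads were incubated with 10 μCi ³²P-γATP, 10 μM ATP and 5 μg c-jun fusion protein in Hepes pH 7.4/MgCl₂ buffer at 30 °C for 20 min. The reaction was stopped with Laemmli buffer and quantified.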

Experiment [11] can be described thus: Reduction of IL6 expression mouse aP2+/+ macrophage cells relative to control. The format is functional, cell-based. In short, it runs like this: (§4)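 Mouse aP2⁺/⁺ and aP2-reconstituted aP2⁻/⁻ macrophage lines were grown in RPMI with FBS or 5% LPDS, with inhibitor in DMSO or vehicle. Mcp-1, Il1β, Il6 and Tnf mRNA were measured by SYBR Green qRT-PCR (annealing at 58 °C, 50 cycles), normalized to 18s rRNA and then to untreated cells. Mean ± s.e.m.; at least triplicate.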

The nature of experiment [12]: Reduction of IL6 expression mouse aP2-/-R macrophage cells (re-expression of aP2) relative to control. The format is functional, cell-based. The gist of the method:
as §4

Experiment [13] in a line: Reduction of TNF expression mouse aP2-/-R macrophage cells (re-expression of aP2) relative to control. Format: functional, cell-based. In short, it runs like this: as §4
The subject of experiment [14] is Mus musculus. The experiment can be described thus: Effect on cholesterol level in ob/ob mouse at 40 mg/kg/day, po after 6 weeks relative to control. The format is functional. In short, it runs like this: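 Male ob/ob mice given oral gavage daily for 6 weeks from 8 weeks old, n = 6 per group. Blood taken after 6 h fast before and after treatment; fed glucose taken at week 2. Glucose by meter on 3 μl whole blood, insulin by ultrasensitive ELISA, cholesterol, FFA and glycerol by colorimetric microplate assays.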

Experiment [15] deals with Mus musculus. The experiment can be described thus: Decrease in triglyceride level in ob/ob mouse at 40 mg/kg/day, po after 6 weeks relative to control. Format: functional.
The species named for experiment [16] is Mus musculus. The experiment can be described thus: Decrease in glucose level in wild type mouse fed on high fat diet after 4 weeks by glucose tolerance test relative to control. The format is functional, organism-based. The gist of the method:
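Wild-type C57BL/6J mice on 60% fat diet from 4 weeks of age, gavaged with 40 mg kg⁻¹ d⁻¹ or vehicle for 4 weeks starting at 20 weeks of age. Glucose tolerance tested with 1.5 g kg⁻¹ intraperitoneal glucose after an overnight fast.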

A further experiment deals with THP-1. The experiment can be described thus: Reduction of cholesterol ester accumulation in human THP1 cells at 25 uM after 4 days relative to control. Format: functional. The arrangement: scale not given: the % may be the effect or the level left. In short, it runs like this:
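THP-1 monocytes were made into macrophages with 100 nM PMA for 24 h, then loaded for 24 h with 50 μg ml⁻¹ acLDL in 5% LPDS. They were then held 4 days in 10% FBS with 25 μM inhibitor or DMSO. After hexane/isopropanol extraction, cholesterol ester was taken as total minus free cholesterol, per cellular protein.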

The subject of experiment [17] is Macrophage. The experiment is described as follows: Reduction in total cholesterol ester content in mouse aP2+/+ macrophage cells at 25 uM relative to control. The format is functional, cell-based.
For experiment [18], the system named is Macrophage. The experiment is described as follows: Increase in cholesterol efflux in mouse aP2-/- macrophage cells at 25 uM relative to control. Format: functional, cell-based. The gist of the method:
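Macrophages loaded 24 h in RPMI with 5% LPDS, 1 μCi ml⁻¹ ³H-cholesterol and 50 μg ml⁻¹ acLDL, ± 25 μM inhibitor. Equilibrated 24 h in 0.2% fatty-acid-free BSA ± inhibitor, then 4 h ± APOA1 20 μg ml⁻¹. Efflux = medium ³H as % of total, per mg protein; mouse lines normalized to untreated aP2+/+.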

For experiment [19], the system named is Mus musculus. The experiment can be described thus: Decrease in F4/80 (Emr1) expression in ob/ob mouse adipose tissue at 40 mg/kg/day, po. Format: functional, organism-based.
Experiment [20] relates to Macrophage. The experiment is described as follows: Reduction of IL1-beta expressed in mouse aP2+/+ macrophage cells relative to control. The format is functional, cell-based. The gist of the method:
as §4

Experiment [21] relates to Mus musculus. The experiment is described as follows: Increase in glucose metabolism in ob/ob mouse at 40 mg/kg/day, po after 4 weeks by glucose tolerance test. The format is functional, organism-based. In short, it runs like this: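 Male ob/ob mice after 4 weeks of daily 40 mg kg⁻¹ oral gavage (started at 8 weeks), n = 6 per group. Glucose tolerance tested with 0.5 g kg⁻¹ intraperitoneal glucose after an overnight fast.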

Regarding `CCc1c(-c2ccccc2)c(-c2ccccc2)nn1-c1ccccc1-c1cccc(OCC(=O)O)c1`, the outcome (in the experiment on Macrophage [1]; in [2]; in the experiment with Mus musculus [6]; in the experiment with Mus musculus [7]; in the experiment with Mus musculus [8]; with Mus musculus [9]) was Active. The outcome (in the experiment with Mus musculus [10]; in [11]; in experiment [12]; in experiment [13]; in the experiment filed under Mus musculus [16]; with Macrophage [17]) was Active. In addition, the outcome with Mus musculus [19], in the experiment on Macrophage [20] and in the experiment on Mus musculus [21] was Active. The Activity in the experiment with Mus musculus [3] is 52.6%; in the experiment with Mus musculus [4], 133.2 mg/dL; in the experiment with Mus musculus [5] it was 213.6 mg/dL; in the experiment on Mus musculus [14], 285.3 mg/dL; in the experiment on Mus musculus [15] it was 58 mg/dL; with THP-1 it was 44%. Moreover, in the experiment with Macrophage [18], the outcome was inactive.
